# ChEMBL document CHEMBL4689842, “EUbOPEN Chemogenomics Library wave 1” (2021)
# Tested on: Fibroblast
# Experiment: Multiplex assay against human fibroblast
# Format: toxicity, cell-based
# Procedure, shortened: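 At seeding, live cells were stained with Hoechst33342, BioTracker Green Microtubule Cytoskeleton Dye, MitoTracker Red and Annexin V Alexa Fluor 680. After compound addition they were imaged on a CQ1 microscope at 37°C and 5% CO2, and CellPathfinder machine-learning gating sorted them into Hoechst high-intensity objects or normal cells, with normal cells further split into healthy, pyknosed or fragmented nuclei and pyknosed cells into mitotic or apoptotic. Tubulin, mitochondrial-mass and membrane-permeability phenotypes are given as per cents of cells with healthy nuclei.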
# [1] = 12 h, 1 µM, compound concentration 1 uM, replicate 1
# [2] = 12 h, 1 µM, compound concentration 1 uM, replicate 2
# [3] = 12 h, 10 µM, compound concentration 10 uM, replicate 1
# [4] = 12 h, 10 µM, compound concentration 10 uM, replicate 2
# [5] = 24 h, 1 µM, compound concentration 1 uM, replicate 1
# [6] = 24 h, 1 µM, compound concentration 1 uM, replicate 2
# [7] = 24 h, 10 µM, compound concentration 10 uM, replicate 1
# [8] = 24 h, 10 µM, compound concentration 10 uM, replicate 2
# [9] = 48 h, 1 µM, compound concentration 1 uM, replicate 1
# [10] = 48 h, 1 µM, compound concentration 1 uM, replicate 2
# [11] = 48 h, 10 µM, compound concentration 10 uM, replicate 1
# [12] = 48 h, 10 µM, compound concentration 10 uM, replicate 2
structure (smiles),measurement,setting,value
Cc1csc2c(N[C@@H](C)CN3CCN(S(=O)(=O)c4ccc(Cl)c(Cl)c4)CC3)ncnc12,Population Apoptotic (%),[1],56%
same,Population Fragmented Nuclei (%),[1],22%
same,Population Healthy Nuclei (%),[1],46%
same,Population Hoechst High Intensity Objects (%),[1],5%
same,Population Membrane Permeable-Phenotype (%),[1],33%
same,Population Mitochondria Different-Phenotype (%),[1],21%
same,Population Mitotic Cells (%),[1],43%
same,Population Normal (%),[1],94%
same,Population Pyknosed Nuclei (%),[1],31%
same,Population Tubulin-Different-Phenotype (%),[1],87%
same,Total Cell Count,[1],149
same,Population Apoptotic (%),[2],16%
same,Population Fragmented Nuclei (%),[2],5%
same,Population Healthy Nuclei (%),[2],84%
same,Population Membrane Permeable-Phenotype (%),[2],6%
same,Population Mitochondria Different-Phenotype (%),[2],33%
same,Population Mitotic Cells (%),[2],83%
same,Population Normal (%),[2],95%
same,Population Pyknosed Nuclei (%),[2],10%
same,Population Tubulin-Different-Phenotype (%),[2],47%
same,Total Cell Count,[2],48
same,Population Apoptotic (%),[3],52%
same,Population Fragmented Nuclei (%),[3],32%
same,Population Healthy Nuclei (%),[3],29%
same,Population Hoechst High Intensity Objects (%),[3],21%
same,Population Membrane Permeable-Phenotype (%),[3],23%
same,Population Mitochondria Different-Phenotype (%),[3],42%
same,Population Mitotic Cells (%),[3],47%
same,Population Normal (%),[3],78%
same,Population Pyknosed Nuclei (%),[3],38%
same,Population Tubulin-Different-Phenotype (%),[3],92%
same,Total Cell Count,[3],113
same,Population Apoptotic (%),[4],75%
same,Population Fragmented Nuclei (%),[4],12%
same,Population Healthy Nuclei (%),[4],67%
same,Population Hoechst High Intensity Objects (%),[4],4%
same,Population Membrane Permeable-Phenotype (%),[4],56%
same,Population Mitochondria Different-Phenotype (%),[4],98%
same,Population Mitotic Cells (%),[4],25%
same,Population Normal (%),[4],95%
same,Population Pyknosed Nuclei (%),[4],19%
same,Population Tubulin-Different-Phenotype (%),[4],98%
same,Total Cell Count,[4],60
same,Population Apoptotic (%),[5],59%
same,Population Fragmented Nuclei (%),[5],26%
same,Population Healthy Nuclei (%),[5],44%
same,Population Hoechst High Intensity Objects (%),[5],8%
same,Population Membrane Permeable-Phenotype (%),[5],19%
same,Population Mitochondria Different-Phenotype (%),[5],33%
same,Population Mitotic Cells (%),[5],40%
same,Population Normal (%),[5],91%
same,Population Pyknosed Nuclei (%),[5],29%
same,Population Tubulin-Different-Phenotype (%),[5],90%
same,Total Cell Count,[5],156
same,Population Apoptotic (%),[6],60%
same,Population Fragmented Nuclei (%),[6],11%
same,Population Healthy Nuclei (%),[6],73%
same,Population Hoechst High Intensity Objects (%),[6],4%
same,Population Membrane Permeable-Phenotype (%),[6],11%
same,Population Mitochondria Different-Phenotype (%),[6],25%
same,Population Normal (%),[6],95%
same,Population Pyknosed Nuclei (%),[6],14%
same,Population Tubulin-Different-Phenotype (%),[6],23%
same,Total Cell Count,[6],64
same,Population Apoptotic (%),[7],67%
same,Population Fragmented Nuclei (%),[7],36%
same,Population Healthy Nuclei (%),[7],24%
same,Population Hoechst High Intensity Objects (%),[7],23%
same,Population Membrane Permeable-Phenotype (%),[7],19%
same,Population Mitochondria Different-Phenotype (%),[7],71%
same,Population Mitotic Cells (%),[7],32%
same,Population Normal (%),[7],76%
same,Population Pyknosed Nuclei (%),[7],39%
same,Population Tubulin-Different-Phenotype (%),[7],80%
same,Total Cell Count,[7],113
same,Population Apoptotic (%),[8],80%
same,Population Fragmented Nuclei (%),[8],15%
same,Population Healthy Nuclei (%),[8],57%
same,Population Hoechst High Intensity Objects (%),[8],4%
same,Population Membrane Permeable-Phenotype (%),[8],80%
same,Population Mitochondria Different-Phenotype (%),[8],97%
same,Population Mitotic Cells (%),[8],19%
same,Population Normal (%),[8],95%
same,Population Pyknosed Nuclei (%),[8],26%
same,Population Tubulin-Different-Phenotype (%),[8],97%
same,Total Cell Count,[8],72
same,Population Apoptotic (%),[9],67%
same,Population Fragmented Nuclei (%),[9],22%
same,Population Healthy Nuclei (%),[9],53%
same,Population Hoechst High Intensity Objects (%),[9],9%
same,Population Membrane Permeable-Phenotype (%),[9],33%
same,Population Mitochondria Different-Phenotype (%),[9],17%
same,Population Mitotic Cells (%),[9],32%
same,Population Normal (%),[9],90%
same,Population Pyknosed Nuclei (%),[9],24%
same,Population Tubulin-Different-Phenotype (%),[9],96%
same,Total Cell Count,[9],155
same,Population Apoptotic (%),[10],100%
same,Population Fragmented Nuclei (%),[10],31%
same,Population Healthy Nuclei (%),[10],67%
same,Population Hoechst High Intensity Objects (%),[10],8%
same,Population Membrane Permeable-Phenotype (%),[10],9%
same,Population Mitochondria Different-Phenotype (%),[10],7%
same,Population Mitotic Cells (%),[10],0%
same,Population Normal (%),[10],91%
same,Population Pyknosed Nuclei (%),[10],0%
same,Population Tubulin-Different-Phenotype (%),[10],93%
same,Total Cell Count,[10],123
same,Population Apoptotic (%),[11],100%
same,Population Fragmented Nuclei (%),[11],33%
same,Population Healthy Nuclei (%),[11],37%
same,Population Hoechst High Intensity Objects (%),[11],40%
same,Population Membrane Permeable-Phenotype (%),[11],21%
same,Population Mitochondria Different-Phenotype (%),[11],56%
same,Population Mitotic Cells (%),[11],0%
same,Population Normal (%),[11],59%
same,Population Pyknosed Nuclei (%),[11],29%
same,Population Tubulin-Different-Phenotype (%),[11],82%
same,Total Cell Count,[11],104
same,Population Apoptotic (%),[12],57%
same,Population Fragmented Nuclei (%),[12],44%
same,Population Healthy Nuclei (%),[12],47%
same,Population Hoechst High Intensity Objects (%),[12],25%
same,Population Membrane Permeable-Phenotype (%),[12],2%
same,Population Mitochondria Different-Phenotype (%),[12],79%
same,Population Mitotic Cells (%),[12],42%
same,Population Normal (%),[12],75%
same,Population Pyknosed Nuclei (%),[12],7%
same,Population Tubulin-Different-Phenotype (%),[12],95%
same,Total Cell Count,[12],120
Cn1cc(-c2[nH]c3cc(NC(=O)[C@H](N)C4CCCCC4)cc4c3c2C=NNC4=O)cn1,Population Apoptotic (%),[1],76%
same,Population Fragmented Nuclei (%),[1],27%
same,Population Healthy Nuclei (%),[1],42%
same,Population Hoechst High Intensity Objects (%),[1],8%
same,Population Membrane Permeable-Phenotype (%),[1],18%
same,Population Mitochondria Different-Phenotype (%),[1],13%
same,Population Mitotic Cells (%),[1],23%
same,Population Normal (%),[1],91%
same,Population Pyknosed Nuclei (%),[1],30%
same,Population Tubulin-Different-Phenotype (%),[1],28%
same,Total Cell Count,[1],138
same,Population Apoptotic (%),[2],33%
same,Population Fragmented Nuclei (%),[2],13%
same,Population Healthy Nuclei (%),[2],72%
same,Population Hoechst High Intensity Objects (%),[2],3%
same,Population Membrane Permeable-Phenotype (%),[2],4%
same,Population Mitochondria Different-Phenotype (%),[2],7%
same,Population Mitotic Cells (%),[2],66%
same,Population Normal (%),[2],96%
same,Population Pyknosed Nuclei (%),[2],13%
same,Population Tubulin-Different-Phenotype (%),[2],12%
same,Total Cell Count,[2],51
same,Population Apoptotic (%),[3],69%
same,Population Fragmented Nuclei (%),[3],48%
same,Population Healthy Nuclei (%),[3],38%
same,Population Hoechst High Intensity Objects (%),[3],20%
same,Population Membrane Permeable-Phenotype (%),[3],20%
same,Population Mitochondria Different-Phenotype (%),[3],4%
same,Population Mitotic Cells (%),[3],30%
same,Population Normal (%),[3],79%
same,Population Pyknosed Nuclei (%),[3],13%
same,Population Tubulin-Different-Phenotype (%),[3],43%
same,Total Cell Count,[3],244
same,Population Fragmented Nuclei (%),[4],37%
same,Population Healthy Nuclei (%),[4],42%
same,Population Hoechst High Intensity Objects (%),[4],9%
same,Population Membrane Permeable-Phenotype (%),[4],21%
same,Population Mitochondria Different-Phenotype (%),[4],53%
same,Population Normal (%),[4],90%
same,Population Pyknosed Nuclei (%),[4],19%
same,Population Tubulin-Different-Phenotype (%),[4],57%
same,Total Cell Count,[4],91
same,Population Apoptotic (%),[5],58%
same,Population Fragmented Nuclei (%),[5],27%
same,Population Healthy Nuclei (%),[5],44%
same,Population Hoechst High Intensity Objects (%),[5],12%
same,Population Membrane Permeable-Phenotype (%),[5],20%
same,Population Mitochondria Different-Phenotype (%),[5],3%
same,Population Mitotic Cells (%),[5],41%
same,Population Normal (%),[5],87%
same,Population Pyknosed Nuclei (%),[5],28%
same,Population Tubulin-Different-Phenotype (%),[5],26%
same,Total Cell Count,[5],137
same,Population Apoptotic (%),[6],43%
same,Population Fragmented Nuclei (%),[6],13%
same,Population Healthy Nuclei (%),[6],70%
same,Population Hoechst High Intensity Objects (%),[6],3%
same,Population Membrane Permeable-Phenotype (%),[6],9%
same,Population Mitochondria Different-Phenotype (%),[6],6%
same,Population Mitotic Cells (%),[6],56%
same,Population Normal (%),[6],96%
same,Population Pyknosed Nuclei (%),[6],15%
same,Population Tubulin-Different-Phenotype (%),[6],15%
same,Total Cell Count,[6],52
same,Population Apoptotic (%),[7],62%
same,Population Fragmented Nuclei (%),[7],54%
same,Population Healthy Nuclei (%),[7],37%
same,Population Hoechst High Intensity Objects (%),[7],23%
same,Population Membrane Permeable-Phenotype (%),[7],20%
same,Population Mitochondria Different-Phenotype (%),[7],1%
same,Population Mitotic Cells (%),[7],37%
same,Population Normal (%),[7],76%
same,Population Pyknosed Nuclei (%),[7],8%
same,Population Tubulin-Different-Phenotype (%),[7],52%
same,Total Cell Count,[7],256
same,Population Apoptotic (%),[8],86%
same,Population Fragmented Nuclei (%),[8],34%
same,Population Healthy Nuclei (%),[8],29%
same,Population Hoechst High Intensity Objects (%),[8],16%
same,Population Membrane Permeable-Phenotype (%),[8],44%
same,Population Mitochondria Different-Phenotype (%),[8],61%
same,Population Mitotic Cells (%),[8],13%
same,Population Normal (%),[8],83%
same,Population Pyknosed Nuclei (%),[8],36%
same,Population Tubulin-Different-Phenotype (%),[8],55%
same,Total Cell Count,[8],106
same,Population Apoptotic (%),[9],43%
same,Population Fragmented Nuclei (%),[9],30%
same,Population Healthy Nuclei (%),[9],49%
same,Population Hoechst High Intensity Objects (%),[9],14%
same,Population Membrane Permeable-Phenotype (%),[9],26%
same,Population Mitochondria Different-Phenotype (%),[9],3%
same,Population Mitotic Cells (%),[9],56%
same,Population Normal (%),[9],85%
same,Population Pyknosed Nuclei (%),[9],20%
same,Population Tubulin-Different-Phenotype (%),[9],26%
same,Total Cell Count,[9],134
same,Population Apoptotic (%),[10],0%
same,Population Fragmented Nuclei (%),[10],47%
same,Population Healthy Nuclei (%),[10],50%
same,Population Hoechst High Intensity Objects (%),[10],15%
same,Population Membrane Permeable-Phenotype (%),[10],20%
same,Population Mitochondria Different-Phenotype (%),[10],2%
same,Population Mitotic Cells (%),[10],100%
same,Population Normal (%),[10],84%
same,Population Pyknosed Nuclei (%),[10],2%
same,Population Tubulin-Different-Phenotype (%),[10],38%
same,Total Cell Count,[10],103
same,Population Apoptotic (%),[11],77%
same,Population Fragmented Nuclei (%),[11],52%
same,Population Healthy Nuclei (%),[11],41%
same,Population Hoechst High Intensity Objects (%),[11],39%
same,Population Membrane Permeable-Phenotype (%),[11],14%
same,Population Mitochondria Different-Phenotype (%),[11],3%
same,Population Mitotic Cells (%),[11],22%
same,Population Normal (%),[11],60%
same,Population Pyknosed Nuclei (%),[11],5%
same,Population Tubulin-Different-Phenotype (%),[11],36%
same,Total Cell Count,[11],251
same,Population Apoptotic (%),[12],50%
same,Population Fragmented Nuclei (%),[12],62%
same,Population Healthy Nuclei (%),[12],35%
same,Population Hoechst High Intensity Objects (%),[12],32%
same,Population Membrane Permeable-Phenotype (%),[12],11%
same,Population Mitochondria Different-Phenotype (%),[12],2%
same,Population Mitotic Cells (%),[12],50%
same,Population Normal (%),[12],67%
same,Population Pyknosed Nuclei (%),[12],1%
same,Population Tubulin-Different-Phenotype (%),[12],53%
same,Total Cell Count,[12],186
